According to ChEMBL document CHEMBL4020818, “Novel Sigma Receptor Ligand-Nitric Oxide Photodonors: Molecular Hybrids for Double-Targeted Antiproliferative Effect” (J Med Chem, 2017):
Active and inactive are the calls of the source.

What was measured:
[1] = target: Sigma non-opioid intracellular receptor 1 (Cavia porcellus, UniProt Q60492); assay: Displacement of [3H]-(+)-pentazocine from sigma 1 receptor in guinea pig brain membranes after 150 mins by liquid scintillation counting method; format: cell membranes, Membrane
Chain of Sigma non-opioid intracellular receptor 1 (Q60492 whole entry): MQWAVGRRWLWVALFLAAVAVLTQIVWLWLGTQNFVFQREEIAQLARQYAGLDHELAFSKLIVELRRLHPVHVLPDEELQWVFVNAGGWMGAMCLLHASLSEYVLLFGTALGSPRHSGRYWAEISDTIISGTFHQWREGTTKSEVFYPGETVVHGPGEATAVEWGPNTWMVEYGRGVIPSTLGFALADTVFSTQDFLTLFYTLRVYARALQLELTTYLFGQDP
Outline: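 Separated by filtration on PEI-presoaked GF/B filters, washed with ice-cold buffer, counted by liquid scintillation.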

[2] = target: Sigma intracellular receptor 2 (Homo sapiens, UniProt Q5BJF2); assay: Displacement of [3H]-DTG from sigma 2 receptor (unknown origin) after 120 mins by liquid scintillation counting method
Chain of Sigma intracellular receptor 2 (Q5BJF2 whole entry): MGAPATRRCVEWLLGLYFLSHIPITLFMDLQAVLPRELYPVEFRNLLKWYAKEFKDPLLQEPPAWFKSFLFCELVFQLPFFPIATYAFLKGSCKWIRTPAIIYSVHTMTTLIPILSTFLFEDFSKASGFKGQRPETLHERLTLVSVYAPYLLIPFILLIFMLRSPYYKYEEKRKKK

[3] = Selectivity ratio of Ki for sigma 1 receptor in guinea pig brain membranes to Ki for sigma 2 receptor (unknown origin); format: cell membranes
[4] = Solubility of the compound in water/methanol (1:1) mixture; format: physicochemical; details: buffer
[5] = Stability of the compound in water/methanol (1:1) mixture assessed as nitric oxide release under light irradiation by amperometric detection method; format: physicochemical; details: buffer
[6] = Dark toxicity in human MCF7 cells assessed as decrease in cell viability after 24 hrs by MTT assay; format: cell-based
Outline: (§1)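 Cells seeded at 10 × 10^3 per well, grown 24 h, then exposed in the dark for 24 h at 37 °C to compound (DMSO stock diluted in medium), top concentration 100 µM. MTT 0.5% added for 4 h, formazan dissolved in DMSO, read at 550 nm. Viability is expressed relative to untreated controls. EC50 comes from a variable-slope sigmoidal fit; quadruplicate wells, mean ± SEM.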

[7] = Dark toxicity in human A2058 cells assessed as decrease in cell viability after 24 hrs by MTT assay; format: cell-based; outline: as §1
[8] = Dark toxicity in human NCTC-2544 cells assessed as decrease in cell viability after 24 hrs by MTT assay; format: cell-based; outline: as §1
MCF7 [9] = assay: Phototoxicity in human MCF7 cells assessed as decrease in cell viability at 0.01 to 10 uM preincubated for 24 hrs followed by light irradiation for 15 mins by MTT assay; format: functional, cell-based
Outline: (§2)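 Cells preincubated 24 h with graded compound concentrations, medium then replaced with phenol red-free medium. Irradiated 15 min with a 150 W Xe lamp through a 390 nm cutoff filter; untreated cells also irradiated. Viability by MTT (0.5%, 4 h, DMSO, 550 nm) as percent of untreated controls; quadruplicate wells, mean ± SD.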

MCF7 [10] = assay: Dark toxicity in human MCF7 cells assessed as decrease in cell viability at 0.01 to 10 uM after 24 hrs by MTT assay; format: cell-based; details: mcf7, 24 h
Outline: (§3)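 Dark arm of the light experiments. Cells were seeded at 10 × 10^3 per well, precultured 24 h, then incubated 24 h at 37 °C with graded compound concentrations without irradiation. Viability was read by MTT (0.5%, 4 h, DMSO, 550 nm) as percent of untreated controls; quadruplicate wells, mean ± SD.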

A2058 [11] = assay: Phototoxicity in human A2058 cells assessed as decrease in cell viability at 1 to 10 uM preincubated for 24 hrs followed by light irradiation for 15 mins by MTT assay; format: functional, cell-based; outline: as §2
NCTC-2544 [12] = assay: Phototoxicity in human NCTC-2544 cells assessed as decrease in cell viability at 0.01 to 10 uM preincubated for 24 hrs followed by light irradiation for 15 mins by MTT assay; format: cell-based; details: nctc-2544, 0.25 h; outline: as §2
NCTC-2544 [13] = assay: Dark toxicity in human NCTC-2544 cells assessed as decrease in cell viability at 0.01 to 10 uM after 24 hrs by MTT assay; format: cell-based; details: nctc-2544, 24 h; outline: as §3
[14] = Stability in human MCF7 cells assessed as nitric oxide release under light irradiation at 10 uM preincubated for 24 hrs followed by light irradiation for 15 mins by DCF-DA dye-based fluorescence microscopic method; format: ADME, cell-based; details: mcf7, 0.25 h
Outline: (§4)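 Cells plated on glass coverslips at 50,000, attached overnight, serum-starved 24 h, then treated with compound for 24 h. Loaded with 10 µM DCF-DA for 1 h, washed in PBS, irradiated in phenol red-free medium (Xe lamp, 390 nm cutoff, 15 min). Fixed in 4% PFA and imaged by fluorescence microscopy at 10x and 40x, dark versus light.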

[15] = Stability in human A2058 cells assessed as nitric oxide release under light irradiation at 10 uM preincubated for 24 hrs followed by light irradiation for 15 mins by DCF-DA dye-based fluorescence microscopic method; format: ADME, cell-based; details: a2058, 0.25 h; outline: as §4
[16] = Stability of the compound in water/methanol (1:1) mixture assessed as nitric oxide release under dark condition at 50 uM by amperometric detection method; format: physicochemical; details: buffer
[17] = Stability of the compound in water/methanol (1:1) mixture assessed as nitric oxide release under light irradiation at 50 uM by amperometric detection method; format: physicochemical; details: buffer
MCF7 [18] = assay: Phototoxicity in human MCF7 cells assessed as decrease in cell viability at 10 to 50 uM preincubated for 24 hrs followed by light irradiation for 15 mins by MTT assay; format: functional, cell-based; outline: as §2
NCTC-2544 [19] = assay: Phototoxicity in human NCTC-2544 cells assessed as decrease in cell viability at 10 to 50 uM preincubated for 24 hrs followed by light irradiation for 15 mins by MTT assay; format: cell-based; details: nctc-2544, 0.25 h; outline: as §2
NCTC-2544 [20] = assay: Dark toxicity in human NCTC-2544 cells assessed as decrease in cell viability at 10 to 50 uM after 24 hrs by MTT assay; format: cell-based; details: nctc-2544, 24 h; outline: as §3
[21] = Stability in human MCF7 cells assessed as nitric oxide release under light irradiation at 50 uM preincubated for 24 hrs followed by light irradiation for 15 mins by DCF-DA dye-based fluorescence microscopic method; format: ADME, cell-based; details: mcf7, 0.25 h; outline: as §4
[22] = Stability in human MCF7 cells assessed as nitric oxide release under light irradiation at 50 uM preincubated for 24 hrs followed by light irradiation for 15 mins by Griess assay; format: ADME, cell-based; details: mcf7, 0.25 h
Outline: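 After 50 µM compound treatment and irradiation (or dark control), cells were pelleted and lysed in hypotonic solution. Supernatant mixed 1:1 with Griess reagent, 30 min at 37 °C in the dark, absorbance read at 545 nm. Normalised to protein content; total nitrite quantified against a sodium nitrite standard.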

A2058 [23] = assay: Phototoxicity in human A2058 cells assessed as decrease in cell viability at 10 to 25 uM preincubated for 24 hrs followed by light irradiation for 15 mins by MTT assay; format: functional, cell-based
Outline: (§5)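 Cells seeded at 10 × 10^3 per well and grown 24 h. Compound from DMSO stock, diluted in medium, incubated 24 h at 37 °C. Medium then swapped for phenol red-free medium and cells irradiated 15 min (150 W Xe lamp, 390 nm cutoff). MTT (0.5%) for 4 h, formazan in DMSO, OD 550 nm; viability as % of untreated controls. Quadruplicate wells, ≥2 repeats.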

A2058 [24] = assay: Phototoxicity in human A2058 cells assessed as decrease in cell viability at 50 uM preincubated for 24 hrs followed by light irradiation for 15 mins by MTT assay; format: functional, cell-based; outline: as §5
MCF7 [25] = assay: Dark toxicity in human MCF7 cells assessed as decrease in cell viability at 10 to 50 uM after 24 hrs by MTT assay; format: cell-based; details: mcf7, 24 h; outline: as §3
A2058 [26] = assay: Phototoxicity in human A2058 cells assessed as decrease in cell viability at 10 to 50 uM preincubated for 24 hrs followed by light irradiation for 15 mins by MTT assay; format: functional, cell-based; outline: as §2
A2058 [27] = assay: Dark toxicity in human A2058 cells assessed as decrease in cell viability at 10 to 50 uM after 24 hrs by MTT assay; format: cell-based; details: a2058, 24 h; outline: as §3

SMILES	Ki [1]	Ki [2]	Ratio Ki [3]	solubility [4]	Stability [5]	EC50 at 24 h ([6]; read-out: EC50)	EC50 at 24 h ([6]; read-out: pEC50 (converted))	EC50 at 24 h ([7]; read-out: EC50)	EC50 at 24 h ([7]; read-out: pEC50 (converted))	EC50 at 24 h ([8]; read-out: EC50)	EC50 at 24 h ([8]; read-out: pEC50 (converted))	further results
O=[N+]([O-])c1ccc(NCCCCCN2CCC(Cc3ccccc3)CC2)cc1C(F)(F)F	0.0404 µM	0.024 µM	1.68	Soluble	Unstable	14.9 µM	14.8 µM	14.2 µM	14.1 µM	15 µM	15.1 µM	Activity (MCF7 [9]): Active; Activity (MCF7 [10]): Non-Toxic; Activity (A2058 [11]): Active; Activity (NCTC-2544 [12]): Non-Toxic; Activity (NCTC-2544 [13]): Non-Toxic; Stability [14]: Unstable; Stability [15]: Unstable
COc1cccc2c1C(=O)c1c(O)c3c(c(O)c1C2=O)C[C@@](O)(C(=O)CO)C[C@@H]3O[C@H]1C[C@H](N)[C@H](O)[C@H](C)O1 [DOXORUBICIN]						15.3 µM	15.5 µM	6.5 µM	6.46 µM	32.5 µM	32.4 µM	
COc1cc2c(cc1OC)CN(CCCNc1ccc([N+](=O)[O-])c(C(F)(F)F)c1)CC2	0.212 µM	0.0162 µM	13.1	Soluble	Unstable							
O=[N+]([O-])c1ccc(NCCCCN2CCC(Cc3ccccc3)CC2)cc1C(F)(F)F	0.02 µM	0.0084 µM	2.38	Soluble	Unstable							
O=[N+]([O-])c1ccc(NCCCN2CCC(Cc3ccccc3)CC2)cc1C(F)(F)F	0.0416 µM	0.0223 µM	1.87	Soluble	Unstable							
COc1cc2c(cc1OC)CN(CCCCCNc1ccc([N+](=O)[O-])c(C(F)(F)F)c1)CC2	0.0394 µM	0.0255 µM	1.55	Soluble		> 100 µM	> 100 µM	> 100 µM	> 100 µM	> 100 µM	> 100 µM	Stability [16]: Stable; Stability [17]: Unstable; Activity (MCF7 [18]): Active; Activity (NCTC-2544 [19]): Non-Toxic; Activity (NCTC-2544 [20]): Non-Toxic; Stability [21]: Unstable; Stability [22]: Unstable; Activity (A2058 [23]): inactive; Activity (A2058 [24]): Active
COc1cc2c(cc1OC)CN(CCNc1ccc([N+](=O)[O-])c(C(F)(F)F)c1)CC2	3.92 µM	0.0238 µM	164	Soluble	Unstable	> 100 µM	> 100 µM	> 100 µM	> 100 µM	> 100 µM	> 100 µM	Activity (MCF7 [18]): Active; Activity (MCF7 [25]): Non-Toxic; Activity (A2058 [26]): inactive; Activity (A2058 [27]): Non-Toxic; Activity (NCTC-2544 [19]): Non-Toxic; Activity (NCTC-2544 [20]): Non-Toxic; Stability [21]: Unstable; Stability [22]: Unstable
COc1cc2c(cc1OC)CN(CCCCNc1ccc([N+](=O)[O-])c(C(F)(F)F)c1)CC2	0.0378 µM	0.023 µM	1.64	Soluble	Unstable							
O=[N+]([O-])c1ccc(NCCN2CCC(Cc3ccccc3)CC2)cc1C(F)(F)F	0.0407 µM	0.0761 µM	0.53	Soluble	Unstable							
